# HCV core dimer: inhibitors of HCV core protein dimerization, primary screen, biochemical, TR-FRET, high-throughput; inhibition, % at 5 µM; hit rate 0.33% among 300,000; TR-FRET GST/Flag-core106 dimerization, 1536-well;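 active = inhibition above the mean of all tested compounds plus 3 SD, set per screening campaign, cut at about 45% in these data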
#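 Assay system: tagged HCV core106 pair (GST and Flag); medium: KF-containing HEPES buffer, pH 7.45, DTT, CHAPS, BSA; also added: Eu donor and XL665 acceptor anti-tag antibodies; dosing: 5 µM single dose; timing: compound-protein-antibody incubation 4 h at 22.5 °C; signal: TR-FRET 671 and 617 nm emission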
# NS3 helicase inh: inhibitors of HCV NS3 helicase, primary screen, biochemical, Cy5 molecular beacon fluorescence. Hepatitis C virus NS3 helicase. NS3 helicase DNA unwinding. inhibition, % at 10.9 µM. hit rate 0.56% among 290,000;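 active = inhibition above the mean of all tested compounds plus 3 SD, set per campaign, cut at about 35% in these data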;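 note: 0% = DMSO wells and 100% = thioflavine S control wells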
#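 System: HCV NS3 helicase fragment; control set: DMSO and thioflavine S; technique: Cy5 fluorescence at 0 and 60 min, beacon hairpin quenching; reagent: beacon DNA duplex substrate plus ATP; replicates: singlicate; schedule: 1 h reaction at 25 °C, ATP-initiated; medium: MOPS buffer pH 6.5 with MgCl2, DTT, Tween20, BSA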
# DNA FID counter-1: compounds displacing fluorescent DNA intercalator, primary screen, artefact control for HCV NS3 helicase inhibitor project, biochemical, FID fluorescence; DNA fluorescent intercalator displacement; inhibition, % at 7.9 µM; hit rate 0.17% among 290,000;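 note: 0% = vehicle and 100% = reference compound; higher means more ethidium bromide displaced from hairpin DNA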
# GPR7 antagonist: GPR7 receptor antagonists, primary screen, cell-based, fluorescence, single concentration; Neuropeptides B/W receptor type 1 (Homo sapiens), P48145; hit rate 1.1% among 290,000; inhibition, % at 4.4 µM; GPR7-expressing cells, fluorescence antagonist assay; in the data active = inhibition above about 16%, passing the limit was not always enough;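 note: cells stimulated with the agonist NPW; 0% = agonist with vehicle and 100% = vehicle without agonist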
# GRK2 aptamer HTS: compounds blocking aptamer binding on GRK2 – biochemical, human GRK2, bead flow cytometry, HTS, primary screen; Beta-adrenergic receptor kinase 1 (Homo sapiens), P25098; FAM-aptamer displacement from GRK2; inhibition of aptamer binding, % at 10 µM; hit rate 0.59% among 330,000;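 active = inhibition of aptamer binding above 40%, roughly 3 SD of noise, on plates passing a quality check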;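 note: median bead fluorescence of bound FAM aptamer so fluorescent compounds give negative values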
# DAGLB inh: DAGLB lipase inhibitors, primary screen, biochemical, fluorescence, HTS. Diacylglycerol lipase-beta (Homo sapiens), Q8NCG7. HEK293T DAGLB membrane lysate, EnzChek fluorogenic substrate. inhibition, % at 5.17 µM. hit rate 0.059% among 340,000; in the data active = inhibition above about 34%;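 note: 0% = enzyme with vehicle and 100% = wells lacking enzyme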
# Target sequence (Q8NCG7 whole entry, looked up): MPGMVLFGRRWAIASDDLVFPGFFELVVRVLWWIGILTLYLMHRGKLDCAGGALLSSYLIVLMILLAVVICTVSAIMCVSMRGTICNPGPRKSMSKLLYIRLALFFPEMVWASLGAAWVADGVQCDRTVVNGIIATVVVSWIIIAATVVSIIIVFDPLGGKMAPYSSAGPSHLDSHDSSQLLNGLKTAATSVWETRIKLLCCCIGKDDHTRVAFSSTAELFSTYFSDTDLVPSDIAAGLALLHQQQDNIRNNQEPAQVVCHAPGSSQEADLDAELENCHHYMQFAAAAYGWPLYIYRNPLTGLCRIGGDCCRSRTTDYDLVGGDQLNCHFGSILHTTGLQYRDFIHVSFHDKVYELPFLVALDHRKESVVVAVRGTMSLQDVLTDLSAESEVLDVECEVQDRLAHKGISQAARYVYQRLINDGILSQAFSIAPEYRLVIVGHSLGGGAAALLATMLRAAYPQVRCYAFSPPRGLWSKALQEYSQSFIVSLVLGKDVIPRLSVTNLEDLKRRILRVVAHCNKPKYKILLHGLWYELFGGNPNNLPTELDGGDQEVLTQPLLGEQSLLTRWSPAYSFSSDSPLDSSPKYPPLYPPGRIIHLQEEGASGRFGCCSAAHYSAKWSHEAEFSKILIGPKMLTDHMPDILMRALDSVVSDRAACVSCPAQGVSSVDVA
# NS3 helicase cf: HCV NS3 helicase inhibitors, retest, confirmation, biochemical, Cy5 molecular beacon fluorescence, triplicate; shares compounds with NS3 helicase inh; NS3 helicase DNA unwinding; inhibition, % at 10.9 µM; hit rate 31% among 1,600; AID 1943, 2009;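 active = inhibition above the mean of all tested compounds plus 3 SD, cutoff set per campaign, cut at about 36% in these data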
# DNA FID counter-2: compounds displacing fluorescent DNA intercalator, artefact control for HCV NS3 helicase inhibitor project, biochemical, FID fluorescence, triplicate. DNA fluorescent intercalator displacement. shares compounds with NS3 helicase inh. hit rate 4% among 1,600. inhibition, % at 7.9 µM;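 note: 0% = vehicle and 100% = reference compound; higher means more displacement of ethidium bromide from the DNA hairpin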
# GPR7 antag conf: GPR7 receptor antagonists, confirmation, cell-based, fluorescence, single concentration | shares compounds with GPR7 antagonist | GPR7-expressing cells, calcium fluorescence antagonist mode | inhibition, % at 4.4 µM | hit rate 52% among 2,400 | AID 1952, 2009; in the data active = inhibition above about 24%;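 note: stimulated with the GPR7 agonist NPW; 0% = agonist plus vehicle and 100% = vehicle alone without agonist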
# MCHR1 antagonist: MCHR1 antagonists in cells, counter-screen for GPR7 antagonist project, cell-based, fluorescence, human; shares compounds with GPR7 antagonist; MCHR1-expressing cells, fluorescence antagonist assay; inhibition, % at 4.4 µM; hit rate 62% among 2,400; AID 2148, 2009; in the data active = inhibition above about 22%;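 note: 0% = vehicle with agonist and 100% = vehicle without agonist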
# GRK2 inh confirm: GRK2 aptamer-displacing inhibitors, retest, confirmation, biochemical, cherry pick 1, bead flow cytometry. shares compounds with GRK2 aptamer HTS. bead-bound GRK2, FAM-aptamer displacement. aptamer displacement, % at 10 µM. hit rate 4% among 2,000;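 active = aptamer displacement above 40%, near three times the noise of non-fluorescent compounds, on plates passing quality checks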;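 note: negative values mostly reflect intrinsic compound fluorescence rather than true enhancement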
# FAM quench CP1: quenches fluorescent RNA aptamer, GRK2 hit artifact. AID 504580. 2,000 tested, under 10 active. fluorescence response (% of DMSO), % at 10 µM. Carboxyfluorescein RNA aptamer on beads, flow cytometry quenching; stronger effect = lower value. shares compounds with GRK2 aptamer HTS;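 active = compounds that quench the bead-bound fluorescent RNA probe, cutting fluorescence to under half of the solvent control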;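 note: counterscreen run without GRK2 so only probe quenching by compound is measured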
# The depositor's hits bear a star; · = no result shown. Most compounds without a hit are left out; they make up all but 2.2% or so of the library. Cut-off read from the data, not from the text of the source, unless noted: active = inhibition above about 37%; inactive = the rest.
SMILES,HCV core dimer,NS3 helicase inh,DNA FID counter-1,GPR7 antagonist,GRK2 aptamer HTS,DAGLB inh,GPR7 antag conf,MCHR1 antagonist,others
COc1cccc2c1cc([N+](=O)[O-])c1c(C(=O)O)cc3c(c12)OCO3,·,·,·,·,·,1,·,·,
CCCCn1c(=O)c(C(=O)Nc2ccccc2N)c(O)c2ccccc21,-1,3,0,27,0,-2,·,·,
CCOc1ccc(Cl)cc1CNCCc1ccccc1F,-8,-13,16,33*,0,3,49*,37*,
COc1ccc2[nH]c(C)c(CCNCc3cc(OC)c(OC)c(OC)c3)c2c1,-1,-7,12,8,0,0,·,·,
CN1C(=O)/C(=C\c2ccc(Br)s2)C(=O)NC1=S,5,35,-1,-15,1,7,·,·,
Cc1c(Br)c(=O)oc2cc(OCC(=O)N3C[C@H]4C[C@@H](C3)c3cccc(=O)n3C4)ccc12,8,7,-17,2,0,-2,·,·,
O=[N+]([O-])c1ccc(N2CCCCCC2)c2nonc12,-16,19,-111,41*,0,-60,51*,61*,
CCOc1cc(C(=O)N2CCC3(CC2)OCCO3)cc(OCC)c1OCC,0,10,-28,-6,62*,-4,·,·,GRK2 inh confirm=-2;FAM quench CP1=105
OC12CCCCC1C(c1ccccc1)NCC2 (stereo not given),-1,3,12,23*,2,0,8,-1,
CCCCn1c(=O)c(C(=O)Nc2ccccc2F)c(O)c2ccccc21,-3,-1,-4,96*,0,0,-29,-3,
CCOC(=O)c1c(N)n(CCN2CCCCC2)c2nc3ccccc3nc12,8,1,18,-2,6,1,·,·,
COC(=O)C1=C(c2ccc(Cl)c(C(F)(F)F)c2)C[C@@H]2CC[C@H]1N2C(=O)NCc1cc(C)oc1C(F)(F)F,·,·,·,·,3,-10,·,·,
COc1ccc(CNCCc2c(C)[nH]c3ccc(OC(F)(F)F)cc23)c(OC)c1,-5,-92,28,52*,0,2,63*,89*,
OC(CNC1CCCCCCC1)c1ccccc1 (stereo not given),-6,6,23,22*,3,·,6,-4,
CN(C)c1ccc(-[n+]2c(-c3ccccc3)cc(-c3ccccc3)cc2-c2ccccc2)cc1,·,-56,15,59*,·,·,79*,78*,
O=C(c1ccccc1)N1CCC2(CC1)OCCO2,0,9,-3,-9,2,-2,·,·,
O=C(O)Cn1cc(/C=C2\C(=O)NC(=O)N(Cc3ccco3)C2=O)c2ccccc21,12,-1,-23,-8,34,1,·,·,
CC(C)(C)C(=O)OC[N+](C)(C)CCOC(=O)C(O)(c1ccccc1)C1CCCC1 (stereo not given),0,-7,11,-6,2,1,·,·,
COc1cc(CNCCc2c[nH]c3ccccc23)cc(OC)c1,-1,-38,12,38*,0,0,22,31*,
C=CCNC(=S)N1Cc2ccccc2-n2nncc2C1,·,·,·,·,·,-1,·,·,
COC(=O)C1=C(c2ccccc2OCc2ccccc2)C[C@@H]2CC[C@H]1N2C(=O)NCCc1ccc(F)cc1,·,·,·,·,13,-14,·,·,
c1ccc(-c2cc(-c3ccccc3)[n+](-c3ccccc3)c(-c3ccccc3)c2)cc1,-1,-47,23,97*,8,3,93*,87*,
CCc1ccc(N2C(=O)NC(=O)/C(=C\C=C\c3ccco3)C2=O)cc1,6,0,-19,-4,10,6,·,·,
O=C(Cc1ccccc1)OCC(=O)N1CCN(S(=O)(=O)c2ccc(Cl)cc2)CC1,-3,·,·,·,0,-2,·,·,
Cn1cccc1/C=C1/C(=O)NC(=S)N(Cc2ccc(F)cc2)C1=O,66*,45*,-9,-10,2,26,·,·,NS3 helicase cf=78*;DNA FID counter-2=18
SMILES,HCV core dimer,NS3 helicase inh,DNA FID counter-1,GPR7 antagonist,GRK2 aptamer HTS,DAGLB inh,GPR7 antag conf,MCHR1 antagonist,others
OC1(c2ccc(F)cc2)CC2CCC(C1)N2Cc1nnnn1C1CCCCC1 (stereo not given),-2,3,-25,33*,1,0,26*,17,
CCCCCSc1cc(O)c(C(CNC)C(C)C)cc1OC (stereo not given),-8,-73,21,29*,0,5,42*,37*,
O=C(Nc1cccc(Cl)c1)OC1CN2CCC1CC2 (stereo not given),4,-7,4,22*,3,-6,53*,58*,
Cc1cccc(-n2c(O)c(/C=C3/C(c4ccccc4)=Nc4ccccc43)c(=O)[nH]c2=O)c1,-16,-2,-9,9,8,0,·,·,
CN1CN(c2ccccc2)C2(CCN(CCCSc3ccccc3NC(=O)/C=C/c3ccccc3)CC2)C1=O,·,·,·,·,·,-1,·,·,
CN(C)[C@@H]1C(=O)C(C(N)=O)=C(O)[C@@]2(O)C(=O)C3=C(O)c4c(O)ccc(Cl)c4[C@@](C)(O)C3C[C@@H]12 (stereo not given in full),·,31,-18,8,·,7,·,·,
COc1ccc2[nH]cc(CCN(C)C)c2c1,2,1,3,-1,0,2,·,·,
Cc1occc1C(=O)N1CCC2(CC1)OCCO2,2,14,-2,33*,1,1,2,-3,
O=P(NC1CCCCC1)(Oc1ccccc1)Oc1ccccc1,·,·,·,·,·,-8,·,·,
O=c1[nH]c(=O)n(CCC2=CCCCC2)c(O)c1/C=N/N1CCOCC1,-7,35,-23,-4,1,2,·,·,

# Assay outcomes deposited in PubChem BioAssay by several laboratories.
